# Source: ChEMBL document CHEMBL3286133, “Synthesis, biological evaluation and molecular docking studies of trans-indole-3-acrylamide derivatives, a new class of tubulin polymerization inhibitors” (Bioorg Med Chem, 2014)
# Calls of active or inactive are those of the source. The rule behind the calls is not given here.
# Tests used:
# HeLa [1] = experiment: Antiproliferative activity against human HeLa cells after 48 hrs by MTT assay; assay type: functional, cell-based
# MDA-MB-231 = experiment: Antiproliferative activity against human MDA-MB-231 cells after 48 hrs by MTT assay; assay type: functional, cell-based; conditions: MDA-MB-231, 48 h
# How it was run: (§1)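 MTT viability assay. HL-60 and Raji were grown in RPMI-1640 and MCF7/MDA-MB-231 in DMEM, all with 10% FBS, at 37 °C under 5% CO₂. Cells were seeded at 10,000/well, held overnight in 1% FBS medium, then exposed 48 h to 0.1–125 µM. Solvent control was 0.1% DMSO. MTT was 0.5 mg/mL for 4 h, formazan was dissolved in DMSO, and absorbance read at 570 nm. Quadruplicates; IC50 taken from concentration–response curves.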
# MCF7 = experiment: Antiproliferative activity against human MCF7 cells after 48 hrs by MTT assay; assay type: functional, cell-based; conditions: MCF7, 48 h; how it was run: as §1
# Raji = experiment: Antiproliferative activity against human Raji cells after 48 hrs by MTT assay; assay type: functional, cell-based; how it was run: as §1
# HL-60 [2] = experiment: Antiproliferative activity against human HL60 cells after 48 hrs by MTT assay; assay type: functional, cell-based; conditions: HL-60, 48 h; how it was run: as §1
# Tubulin (Bos taurus) [3] = biological target: T1, Tubulin (Bos taurus) (UniProt Q6B856+Q862L2+Q862F3); experiment: Displacement of [3H]colchicine from bovine brain tubulin at 50 uM after 10 mins by liquid scintillation counting
# How it was run: (§2)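 [³H]colchicine binding in 0.1 mL. Bovine brain tubulin 1.0 µM, [³H]colchicine 5.0 µM, 1.0 M glutamate, 5% DMSO, inhibitor at 5 or 50 µM; 10 min at 37 °C. Reactions were stopped with ice-cold water and filtered through two stacked DEAE-cellulose filters, which were washed with cold water. Bound label was counted by liquid scintillation.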
# Tubulin = Tubulin (Bos taurus, UniProt Q6B856+Q862L2+Q862F3); experiment: Inhibition of bovine brain tubulin polymerization after 20 mins by spectrophotometry
# HeLa [4] = experiment: Cell cycle arrest in human HeLa cells assessed as decrease in accumulation at G1 phase at 0 to 30 uM for 24 hrs by flow cytometry; assay type: functional, cell-based
# How it was run: (§3)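 DNA-content flow cytometry. 5×10⁵ HeLa or HL-60 cells were treated 24 h at a range of concentrations. Cells were fixed in ice-cold 70% ethanol, lysed in buffer with RNase A and 0.1% Triton X-100, and stained with PI. Phase distribution was taken from DNA histograms. Means of three independent experiments.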
# Tubulin (Bos taurus) [5] = biological target: T1, Tubulin (Bos taurus); experiment: Displacement of [3H]colchicine from bovine brain tubulin at 5 uM after 10 mins by liquid scintillation counting; how it was run: as §2
# HL-60 [6] = experiment: Cell cycle arrest in human HL60 cells assessed as increase in accumulation at G2/M phase for 24 hrs by flow cytometry; assay type: functional, cell-based; how it was run: as §3
# HeLa [7] = experiment: Cell cycle arrest in human HeLa cells assessed as increase in accumulation at G2/M phase for 24 hrs by flow cytometry; assay type: functional, cell-based; how it was run: as §3
# HL-60 [8] = experiment: Cell cycle arrest in human HL60 cells assessed as decrease in accumulation at G1 phase at 0 to 30 uM for 24 hrs by flow cytometry; assay type: functional, cell-based; how it was run: as §3
# HL-60 [9] = experiment: Cell cycle arrest in human HL60 cells assessed as increase in accumulation at G2/M phase at 10 uM for 24 hrs by flow cytometry; assay type: functional; conditions: in the assay text read “at 15 to 30 uM” for “at 10 uM”; how it was run: as §3
# HeLa [10] = experiment: Cell cycle arrest in human HeLa cells assessed as increase in accumulation at G2/M phase at 10 uM for 24 hrs by flow cytometry; assay type: functional; conditions: in the assay text read “at 15 to 30 uM” for “at 10 uM”; how it was run: as §3
# HeLa [11] = experiment: Induction of apoptosis in human HeLa cells assessed as increase in number of early apoptotic cells for 24 and 48 hrs by annexin-V/propidium-iodide staining based flow cytometry; assay type: functional, cell-based
# How it was run: (§4)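 Annexin-V-FITC/PI double staining with flow cytometry on HL-60 and HeLa cells after 24 or 48 h of treatment. Excitation 488 nm; emission 525 nm (FITC) and 585 nm (PI). Early apoptotic cells scored as annexin-V+/PI−, late apoptotic as annexin-V+/PI+. Means of three independent experiments.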
# HeLa [12] = experiment: Induction of apoptosis in human HeLa cells assessed as increase in number of late apoptotic cells for 24 and 48 hrs by annexin-V/propidium-iodide staining based flow cytometry; assay type: functional, cell-based; how it was run: as §4
# HeLa [13] = experiment: Induction of apoptosis in human HeLa cells assessed as increase in number of early apoptotic cells at 1 and 10 uM hrs by annexin-V/propidium-iodide staining based flow cytometry; assay type: functional, cell-based; conditions: TDE = time-dependent effect; how it was run: as §4
# HeLa [14] = experiment: Induction of apoptosis in human HeLa cells assessed as increase in number of late apoptotic cells at 1 and 10 uM hrs by annexin-V/propidium-iodide staining based flow cytometry; assay type: functional, cell-based; conditions: TDE = time-dependent effect; how it was run: as §4
# HL-60 [15] = experiment: Induction of apoptosis in human HL60 cells assessed as increase in number of early apoptotic cells for 24 and 48 hrs by annexin-V/propidium-iodide staining based flow cytometry; assay type: functional, cell-based; how it was run: as §4
# HL-60 [16] = experiment: Induction of apoptosis in human HL60 cells assessed as increase in number of late apoptotic cells for 24 and 48 hrs by annexin-V/propidium-iodide staining based flow cytometry; assay type: functional, cell-based; how it was run: as §4
# HL-60 [17] = experiment: Induction of apoptosis in human HL60 cells assessed as increase in number of late apoptotic cells at 1 and 10 uM by annexin-V/propidium-iodide staining based flow cytometry; assay type: functional, cell-based; conditions: TDE = time-dependent effect; how it was run: as §4
# HL-60 [18] = experiment: Induction of apoptosis in human HL60 cells assessed as increase in number of early apoptotic cells at 1 and 10 uM by annexin-V/propidium-iodide staining based flow cytometry; assay type: functional, cell-based; conditions: TDE = time-dependent effect; how it was run: as §4
# HL-60 [19] = experiment: Induction of apoptosis in human HL60 cells assessed as increase in cleaved caspase-3 level at 1 to 10 uM after 24 to 48 hrs by western blot analysis; assay type: functional, cell-based
# How it was run: (§5)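 Western blot on HL-60 cells exposed for the indicated times. Lysates were cleared at 15000 × g, 4 °C; 20 µg protein was run on 7.5–15% SDS-PAGE and transferred to PVDF. Blocking in 5% BSA for 2 h, then caspase-3 and PARP antibodies overnight at 4 °C and peroxidase secondary for 60 min. ECL detection; β-actin reprobe as loading control.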
# HL-60 [20] = experiment: Induction of apoptosis in human HL60 cells assessed as increase in cleaved PARP level at 1 to 10 uM after 24 to 48 hrs by western blot analysis; assay type: functional, cell-based; how it was run: as §5
# HL-60 [21] = experiment: Cell cycle arrest in human HL60 cells assessed as decrease in accumulation at S phase at 0 to 30 uM for 24 hrs by flow cytometry; assay type: functional, cell-based; how it was run: as §3
# HeLa [22] = experiment: Cell cycle arrest in human HeLa cells assessed as decrease in accumulation at S phase at 0 to 30 uM for 24 hrs by flow cytometry; assay type: functional, cell-based; how it was run: as §3
Structure (SMILES),IC50 (HeLa [1]) [µM],IC50 (MDA-MB-231) [µM],IC50 (MCF7) [µM],IC50 (Raji) [µM],IC50 (HL-60 [2]) [µM],inhibition (Tubulin (Bos taurus) [3]) [%],IC50 (Tubulin) [µM],also measured
COc1ccc(NC(=O)/C=C/c2c[nH]c3ccccc23)cc1OC,31.4,> 100,> 100,10.3,6.2,11,> 40,
COc1ccc(CNC(=O)/C=C/c2c[nH]c3ccccc23)cc1OC,> 100,> 100,> 100,> 100,> 100,13,> 40,
COc1cc(NC(=O)/C=C/c2c[nH]c3ccccc23)cc(OC)c1,> 100,> 100,> 100,9.3,7.1,26,> 40,
COc1cc(OC)c(NC(=O)/C=C/c2c[nH]c3ccccc23)c(OC)c1,> 100,> 100,> 100,> 100,> 100,11,> 40,
COc1cc(NC(=O)/C=C/c2c[nH]c3ccccc23)cc(OC)c1OC,23.7,> 100,36.3,9.5,5.1,50,17,Activity (HeLa [4]): Active; inhibition (Tubulin (Bos taurus) [5]): 11%; Activity (HL-60 [6]): Dose-dependent effect; Activity (HeLa [7]): Dose-dependent effect; Activity (HL-60 [8]): Active; Activity (HL-60 [9]): 60%; Activity (HeLa [10]): > 80%; Activity (HeLa [11]): Dose-dependent effect; Activity (HeLa [12]): Dose-dependent effect; Activity (HeLa [13]): tde; Activity (HeLa [14]): tde; Activity (HL-60 [15]): Dose-dependent effect; Activity (HL-60 [16]): Dose-dependent effect; Activity (HL-60 [17]): tde; Activity (HL-60 [18]): tde; Activity (HL-60 [19]): Active; Activity (HL-60 [20]): Active; Activity (HL-60 [21]): Active; Activity (HeLa [22]): Active
COc1ccc(OC)c(NC(=O)/C=C/c2c[nH]c3ccccc23)c1,> 100,> 100,> 100,22.9,10.1,15,> 40,
COc1cc(CNC(=O)/C=C/c2c[nH]c3ccccc23)ccc1O,> 100,> 100,> 100,33.1,> 100,14,> 40,
COc1ccc(NC(=O)/C=C/c2c[nH]c3ccccc23)c(OC)c1,> 100,> 100,> 100,22.6,17.8,13,> 40,
COc1ccc(OC)c(CNC(=O)/C=C/c2c[nH]c3ccccc23)c1,> 100,> 100,> 100,> 100,> 100,23,> 40,
COc1ccc(CNC(=O)/C=C/c2c[nH]c3ccccc23)c(OC)c1,> 100,> 100,> 100,> 100,> 100,,> 40,
COc1cccc(CNC(=O)/C=C/c2c[nH]c3ccccc23)c1OC,36.5,> 100,> 100,> 100,> 100,12,> 40,
